According to paper PMC4415995 (Advances in Therapy, 2015):
Where two headings read alike, the source gives them in different places.

Type: in vivo, human
Settings: for AUC / AUC(0-inf) / Cmax / half-life / Tmax: human, plasma, oral; for Cmax: C max
Outline: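 Oral doses of 0.5–5 mg once daily for 7 days, given with 150 mL water before a standardized ~600 kcal breakfast. Venous blood was drawn pre-dose and 0.25–24 h after dosing on Days 1 and 7, and pre-breakfast on Days 9–11. Urine was pooled at 4 °C over intervals. Samples were stored at −70 °C. Parent and active O-deethyl metabolite were measured by solid-phase extraction and LC–MS/MS with deuterated internal standards. Parameters were non-compartmental; metabolite ratio was AUCτ(M2)/AUCτ(parent).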

Ae0–24 (0.5 mg luseogliflozin OD, Day 1, urine): 3.76 ± 0.832 % of dose
Ae0–24 (0.5 mg luseogliflozin OD, Day 7, urine): 4.56 ± 1.04 % of dose
Ae0–24 (1 mg luseogliflozin OD, Day 1, urine): 4.06 ± 0.497 % of dose
Ae0–24 (1 mg luseogliflozin OD, Day 7, urine): 4.30 ± 0.875 % of dose
Ae0–24 (2.5 mg luseogliflozin OD, Day 1, urine): 4.51 ± 1.13 % of dose
Ae0–24 (2.5 mg luseogliflozin OD, Day 7, urine): 4.79 ± 1.09 % of dose
Ae0–24 (5 mg luseogliflozin OD, Day 1, urine): 4.11 ± 0.763 % of dose
Ae0–24 (5 mg luseogliflozin OD, Day 7, urine): 4.56 ± 0.617 % of dose
accumulation after multiple doses (AUCinf Day 1 vs AUCτ Day 7 comparable): does not accumulate
dose proportionality for C max and AUCτ (power model) (Day 7, 0.5-5 mg): dose proportionality
AUC (0.5 mg): 0.179 ± 0.0326 µg·h/mL
AUC(0-inf) (0.5 mg): 0.171 ± 0.0384 µg·h/mL
Cmax (0.5 mg, 0.5 mg luseogliflozin OD, Day 1, plasma): 0.0219 ± 0.00288 µg/mL
Cmax (0.5 mg, 0.5 mg luseogliflozin OD, Day 7, plasma): 0.0256 ± 0.00425 µg/mL
half-life (0.5 mg, t 1/2, 0.5 mg luseogliflozin OD, Day 1, plasma): 9.86 ± 1.57 h
half-life (0.5 mg, t 1/2, 0.5 mg luseogliflozin OD, Day 7, plasma): 10.5 ± 1.03 h
Tmax (0.5 mg, t max, 0.5 mg luseogliflozin OD, Day 1, plasma): 0.857 ± 0.556 h
Tmax (0.5 mg, t max, 0.5 mg luseogliflozin OD, Day 7, plasma): 0.643 ± 0.244 h
AUC (1 mg): 0.37 ± 0.0555 µg·h/mL
AUC(0-inf) (1 mg): 0.357 ± 0.0539 µg·h/mL
Cmax (1 mg, 1 mg luseogliflozin OD, Day 1, plasma): 0.0437 ± 0.0108 µg/mL
Cmax (1 mg, 1 mg luseogliflozin OD, Day 7, plasma): 0.0523 ± 0.0109 µg/mL
half-life (1 mg, t 1/2, 1 mg luseogliflozin OD, Day 1, plasma): 9.61 ± 1.34 h
half-life (1 mg, t 1/2, 1 mg luseogliflozin OD, Day 7, plasma): 10 ± 1.37 h
Tmax (1 mg, t max, 1 mg luseogliflozin OD, Day 1, plasma): 0.688 ± 0.259 h
Tmax (1 mg, t max, 1 mg luseogliflozin OD, Day 7, plasma): 0.688 ± 0.259 h
AUC (2.5 mg): 0.899 ± 0.148 µg·h/mL
AUC(0-inf) (2.5 mg): 0.864 ± 0.132 µg·h/mL
Cmax (2.5 mg, 2.5 mg luseogliflozin OD, Day 1, plasma): 0.119 ± 0.027 µg/mL
Cmax (2.5 mg, 2.5 mg luseogliflozin OD, Day 7, plasma): 0.136 ± 0.042 µg/mL
half-life (2.5 mg, t 1/2, 2.5 mg luseogliflozin OD, Day 1, plasma): 9.24 ± 0.928 h
half-life (2.5 mg, t 1/2, 2.5 mg luseogliflozin OD, Day 7, plasma): 9.2 ± 0.71 h
Tmax (2.5 mg, t max, 2.5 mg luseogliflozin OD, Day 1, plasma): 0.625 ± 0.354 h
Tmax (2.5 mg, t max, 2.5 mg luseogliflozin OD, Day 7, plasma): 1 ± 0.886 h
AUC (5 mg): 1.88 ± 0.318 µg·h/mL
AUC(0-inf) (5 mg): 1.69 ± 0.271 µg·h/mL
Cmax (5 mg, 5 mg luseogliflozin OD, Day 1, plasma): 0.243 ± 0.0457 µg/mL
half-life (5 mg, t 1/2, 5 mg luseogliflozin OD, Day 1, plasma): 8.96 ± 1.11 h
half-life (5 mg, t 1/2, 5 mg luseogliflozin OD, Day 7, plasma): 9.54 ± 1.26 h
Tmax (5 mg, t max, 5 mg luseogliflozin OD, Day 1, plasma): 0.625 ± 0.231 h
Tmax (5 mg, t max, 5 mg luseogliflozin OD, Day 7, plasma): 0.688 ± 0.259 h
half-life (mean t 1/2, all four doses (0.5-5 mg)): ~10 h
Tmax (t max (mean), across 0.5-5 mg doses, Days 1 and 7, plasma): 0.625 to 1 h
SMILES: CCOc1ccc(Cc2cc([C@@H]3S[C@H](CO)[C@@H](O)[C@H](O)[C@H]3O)c(OC)cc2C)cc1 [Luseogliflozin, (1S)-1,5-anhydro-1-[5-(4-ethoxybenzyl)-2-methoxy-4-methylphenyl]-1-thio-D-glucitol]
